Bioassay records from PubChem.
NRP1-CendR mod = modulators of CendR peptide binding to human neuropilin-1; O14786; FAM-RPARPAR peptide binding to NRP-1, fluorescence polarization; inhibition, % at 25 µM; 360,000 tested, 0.85% active;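 active = inhibition or corrected inhibition above about 18%, plus a signal ratio from 0.5 to 1.5, limit read from the data, passing the limit was not always enough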
SENP7 inh = blocks the human protease SENP7 | Q9BQF6 | recombinant SENP7, Z-RLRGG-aminoluciferin luminescence, 40 min | inhibition, % at 5 µM | 330,000 tested, 1.5% active | AID 434973;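 active = inhibition above about 50% at the single test dose, limit read from the data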;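 also: plate controls were DMSO with enzyme for no effect and no enzyme buffer wells for full effect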
Target sequence (Q9BQF6 706-1050 limits assumed): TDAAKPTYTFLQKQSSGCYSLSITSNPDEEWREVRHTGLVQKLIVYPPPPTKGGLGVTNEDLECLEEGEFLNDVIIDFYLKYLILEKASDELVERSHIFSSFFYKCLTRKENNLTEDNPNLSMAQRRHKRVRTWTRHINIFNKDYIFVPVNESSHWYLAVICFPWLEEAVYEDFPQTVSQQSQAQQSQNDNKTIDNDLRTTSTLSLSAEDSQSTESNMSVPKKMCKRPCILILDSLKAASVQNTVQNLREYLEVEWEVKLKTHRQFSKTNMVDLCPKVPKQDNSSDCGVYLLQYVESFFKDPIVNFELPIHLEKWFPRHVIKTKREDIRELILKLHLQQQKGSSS
SENP8 block-1 = blocks human SENP8 cleavage of Nedd8 substrate | 360,000 tested, 0.64% active | recombinant SENP8, Nedd8 substrate fluorescence | AID 602440 | inhibition, % at 20 µM; in the data active = inhibition mostly above about 40%, no sharp cut-off; inactive = mostly below about 27%
SENP1 FRET inh = SENP1 (human) catalytic domain inhibition. Q9P0U3. recombinant SENP1 catalytic domain, CyPet-SUMO1-YPet FRET cleavage. inhibition, % at 10 µM. 360,000 tested, 0.21% active. AID 624204;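 active = inhibition at least 30% at 10 µM, raw YFP signal under a set limit, fluorescence ratio 0.5 to 1.5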;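 also: 0% = enzyme with DMSO and 100% = no enzyme wells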
Target sequence (Q9P0U3 419-644 limits assumed): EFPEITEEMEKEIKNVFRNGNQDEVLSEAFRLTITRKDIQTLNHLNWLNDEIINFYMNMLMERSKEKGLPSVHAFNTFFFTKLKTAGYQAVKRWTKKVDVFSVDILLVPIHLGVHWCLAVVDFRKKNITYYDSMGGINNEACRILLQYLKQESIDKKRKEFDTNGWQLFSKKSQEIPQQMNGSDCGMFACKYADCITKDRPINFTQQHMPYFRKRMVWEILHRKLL
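Assay system – human recombinant His6-tagged SENP1 catalytic domain enzyme · Input – SENP1 enzyme, 20 pM final · Buffer or medium – Tris pH 8 buffer plus EDTA, NaCl, BME, BSA, NP40, catalase · Schedule – 50 min reaction at room temperature · Technique – FRET read of cyan and yellow fluorescence · Control set – no-enzyme wells low, DMSO-plus-enzyme wells high control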
SENP6 inh = SENP6 protease inhibition. Recombinant SENP6 catalytic domain, aminoluciferin luminescence. AID 2599. 330,000 tested, 1.8% active. Q9GZR1. inhibition, % at 10 µM;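 active = inhibition above about 50% at the single tested dose, limit read from the data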;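 also: plate controls were DMSO wells with enzyme for no effect and DMSO wells lacking enzyme for full effect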
SENP8 block-2 = SENP8 protease inhibition | inhibition, % at 10 µM | purified SENP8, Z-RLRGG-aminoluciferin cleavage, luminescence | Q96LD8 | AID 2540 | 330,000 tested, 1.2% active; in the data active = inhibition above about 50%
* hit, by the source's call; . = no result given. Shown are actives, neighbours in structure and some others; about 3.3% of the full set was active somewhere.

SMILES	NRP1-CendR mod	SENP7 inh	SENP8 block-1	SENP1 FRET inh	SENP6 inh	SENP8 block-2
O=C1/C(=C\c2ccc([N+](=O)[O-])cc2)CCc2ccccc21	13	87*	33	2	82*	91*
O=c1c(-c2ccc(O)cc2)coc2cc(O)cc(O)c12	6	-7	17	0	-2	-14
O=C(O)c1ccc(N/N=C/c2ccc(-c3ccc(Cl)cc3Cl)o2)cc1	-10	8	-365	-32	22	12
CC1C(=O)N(Cc2cn(Cc3ccco3)nn2)CCS(=O)(=O)N1Cc1ccc(-c2ccccc2Cl)cc1 (stereo unspecified)	3	.	11	-1	.	.
CCOC(=O)C/C(=N\Nc1ncnc2ccccc12)c1ccccc1	-2	-6	13	-3	10	-8
COCC(=O)N1C[C@@H](C)[C@@H](OC)CN(C)C(=O)c2ccc(NC(=O)c3cnccn3)cc2OC[C@H]1C	-12	.	19	0	.	.
Oc1ccc(C2Nc3cccc4cccc(c34)N2)c(O)c1	6	3	45*	-6	5	-5
O=C(CN(CC1CCCO1)C(=O)CNS(=O)(=O)c1ccc(Cl)cc1)NCC1CCCO1 (stereo unspecified)	30*	1	0	-1	-40	-1
CCC1(c2ccccc2)NC(=O)N(CC(=O)Nc2ccccc2C(=O)N2CCCCC2)C1=O (stereo unspecified)	21*	8	20	2	-12	1
CCN1C(=O)C(=Cc2cccc(OC)c2Oc2ccc([N+](=O)[O-])cc2[N+](=O)[O-])SC1=S	25*	54*	33	0	81*	95*
NC(=O)C(c1ccc(Cl)cc1Cl)c1ncc(C(F)(F)F)cc1Cl (stereo unspecified)	23*	-6	15	-1	-2	-14
Cn1c(N)nc2nc[nH]c2c1=S	10	.	-3	1	.	.
CSc1ccccc1C(=O)N1CCC(CCC(=O)NCc2ccc(F)cc2)CC1	31*	-10	0	-1	-7	-13
Cn1cc(Cc2ccccc2)c(=O)c(Cc2ccccc2)c1	12	.	20	1	.	.
CCOCCCNC(=O)C(NC(=O)CNC(C)=O)c1ccc(Cl)cc1 (stereo unspecified)	24*	-4	11	0	-3	-5
O=C(Cn1cc(C(F)(F)F)cc(Cl)c1=O)Nc1cc(S(=O)(=O)N2CCOCC2)ccc1Cl	22*	5	11	1	11	0
CC(=O)N(CC(=O)N(CC(=O)O)c1ccc(Cl)cc1)c1ccc(Cl)cc1	4	.	7	2	.	.
Fc1cc(Cl)ccc1Nc1nc(NCc2ccccc2)nc2ccsc12	26*	.	-479	-2	.	.
O=C(NCCCCc1ccccc1)c1cccc(NC(=O)C2CCCC2)c1	3	.	0	0	.	.
CCOC(=O)c1cc(=O)nc(N)s1	-4	.	12	0	.	.
COc1cc(C#N)ccc1OC(=O)Cc1cc(OC)c(OC)c(OC)c1	25*	0	4	1	-8	1
COc1cc2c(c(OC)c1OC)-c1c(cc3c(c1OC)OCO3)C[C@H](C)[C@@](C)(O)C2	-16	8	8	1	11	1
CCCCCCCCNCCS(=O)(=O)NC1CCCCC1	-11	.	12	0	.	.
O=C(O)CCC(=O)c1ccc(C2CCCCCC2)cc1	4	.	2	2	.	.
C=CC#CC[N+]1(CC#Cc2ccccc2)CCOCC1	21*	.	-12	-7	.	.
SMILES	NRP1-CendR mod	SENP7 inh	SENP8 block-1	SENP1 FRET inh	SENP6 inh	SENP8 block-2
COc1ccc(NC(=O)CN(C)CC(=O)Nc2cccc(F)c2)cc1Cl	28*	-10	17	0	-9	-12
COc1ccc(/C=C2/C(=O)N(c3ccccc3)N=C2C)cc1	-9	47	91*	2	39	11
COc1ccc(-c2csc(Nc3ccccc3)n2)cc1	6	9	8	1	-11	22
O=C(NCc1ccc(F)c(F)c1)C1Cc2c(-c3ccc4c(c3)OCO4)ccnc2O1 (stereo unspecified)	5	.	-68	-2	.	.
NC(=O)c1sc2nc(-c3ccccc3)c3c(c2c1N)CCCC3	-20	-4	-58	-27	-6	-3
O=C(c1ccccc1)N1CCN(c2ccc([N+](=O)[O-])c(NCc3cccnc3)c2)CC1	2	-10	21	3	-24	-6
O=C1CC2(CCCC2)C(=O)N1CN1CCN(S(=O)(=O)c2cc(F)ccc2F)CC1	4	.	11	3	.	.
O=C(COc1ccc(Cl)cc1Cl)NC(=S)Nc1ccccc1C(=O)O	.	10	.	.	64*	59*
Cc1ccc(S(=O)(=O)Cn2nnnc2C(C(C)C)N2CCc3ccccc3C2)cc1 (stereo unspecified)	2	10	64*	-5	29	1
Cc1cc(O)c2c(c1)C(=O)[C@@]13Oc4c5c(c(O)c6c(O)cc(C)cc46)C(=O)C[C@H](O)[C@H]5[C@@H]1[C@@H](O)CC(=O)C3=C2O	6	.	-4	33*	.	.
CC(O)C(NC=C1C(=O)OC(C)(C)OC1=O)C(=O)O (stereo unspecified)	29*	-4	14	2	-9	-8
Cc1cccc(NC(=S)NNC(=O)c2ccccc2Br)c1	-13	16	7	3	68*	11
O=C1NC2=C(CCc3ccccc32)C(c2ccccc2)N1 (stereo unspecified)	-8	73*	-167	-11	95*	87*
COC1=CC(=O)c2nc(Cl)ccc2C1=O	26*	.	88*	6	.	.
CN(Cc1nc(-c2ccccn2)no1)S(=O)(=O)c1ccc(Br)cc1	28*	4	15	-4	1	0
COc1ccc(-c2csc(NCCc3nc4cc(C(=O)NCCCO)ccc4n3Cc3ccc(C)cc3)n2)cc1	27*	-2	3	-4	-14	-5
O=C(NC(Cc1ccccc1)C(=O)O)/C(=C/c1cccc([N+](=O)[O-])c1)NC(=O)c1ccco1 (stereo unspecified)	4	-5	-1	-37	-4	6
CCN1CCN(C(c2cccs2)C(C)NC(=O)c2ccccc2F)CC1 (stereo unspecified)	25*	-15	0	2	-12	-7
COCCN1C(=O)CN(S(C)(=O)=O)CC1(C)C(=O)Nc1ccc2c(c1)OCCO2 (stereo unspecified)	0	.	-96	-1	.	.
CCOC(=O)[C@]12CCCC=C1N(Cc1ccco1)C(=O)[C@H](CC(=O)N1CCSCC1)C2	20*	.	20	3	.	.
